Experimental findings from ChEMBL document CHEMBL3860025, “Antiproliferative and Anti-inflammatory Withanolides from Physalis angulata” (J Nat Prod, 2016) are described below.

SMILES strings stand for the structures.

Test [1] in a line: Antiproliferative activity against human A498 cells assessed as inhibition of cell viability after 48 hrs by MTT reduction assay. In kind it is functional, cell-based. The note with it: A498, 48 h. In a few lines: (§1)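 Cells grown in RPMI-1640 or EMEM with 10% FBS at 37 °C under 5% CO2. Seeded at 1 × 10^4 cells/well for 12 h, then exposed to a range of compound concentrations for 48 h. Viability read by MTT reduction. 5-Fluorouracil was the positive control. Each assay was repeated three times, and IC50 reported as mean ± SD.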
A general note: Tetrazolium dyes change colour on reduction, which living cells bring about.

Test [2] in a line: Antiproliferative activity against human 786-0 cells assessed as inhibition of cell viability after 48 hrs by MTT reduction assay. The note with it: 786-0, 48 h. In kind it is functional, cell-based. In a few lines: as §1
Test [3] in a line: Antiproliferative activity against human C4-2B cells assessed as inhibition of cell viability after 48 hrs by MTT reduction assay. Format: functional, cell-based. To be noted: LNCaP C4-2B. In a few lines: as §1
Test [4] is described as follows: Antiinflammatory activity in mouse RAW264.7 cells assessed as inhibition of LPS-induced nitric oxide production after 24 hrs by Griess assay. In kind it is functional, cell-based. The note with it: RAW264.7, 24 h. Summed up:
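RAW 264.7 macrophages seeded at 1 × 10^6 cells/well, then incubated 24 h at 37 °C with LPS (1 μg/mL), with or without test compounds. NO measured by Griess reagent (0.1% N-(1-naphthyl)ethylenediamine plus 1% sulfanilamide in 5% H3PO4), absorbance at 540 nm. NO concentration and inhibition rate calculated from a standard curve. Hydrocortisone served as positive control.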
(The Griess reaction detects nitrite, a stable product of nitric oxide.)

Test [5] is described as follows: Antiproliferative activity against human 22Rv1 cells assessed as inhibition of cell viability after 48 hrs by MTT reduction assay. In kind it is functional, cell-based, CWR22R. To be noted: 22Rv1, 48 h. In a few lines:
as §1

The nature of test [6]: Antiproliferative activity against human A375-S2 cells assessed as inhibition of cell viability after 48 hrs by MTT reduction assay. The note with it: A375-S2, 48 h. In kind it is functional, cell-based. Summed up:
as §1

Test [7] is described as follows: Antiproliferative activity against human ACHN cells assessed as inhibition of cell viability after 48 hrs by MTT reduction assay. Format: functional, cell-based. Summed up:
as §1

As to `CC(=O)O[C@H]1C=C([C@H](C)[C@H]2CC(C)=C(C)C(=O)O2)[C@@]2(C)CC[C@H]3[C@@H](C[C@@H](O)[C@@]4(O)CC=CC(=O)[C@]34C)[C@]12O`, the IC50 (usually the point on the concentration scale where inhibition reaches its midpoint) in test [1] is > 10 µM; in test [2] it was > 10 µM; in test [3] it was > 10 µM; in test [4] it was 64.1 µM; in test [5], > 10 µM; in test [6], > 10 µM. Besides, in test [7], the IC50 was > 10 µM.

`CC1=C(C)C(=O)O[C@@H]([C@@H](C)C2=C[C@H](O)[C@]3(O)[C@@H]4C[C@@H](O)[C@@]5(O)CC=CC(=O)[C@]5(C)[C@H]4CC[C@]23C)C1`: the half-inhibitory concentration (IC50) is > 10 µM in test [1]; > 10 µM in test [2]; > 10 µM in test [3]; 36.5 µM in test [4]; > 10 µM in test [5]; > 10 µM in test [6]. Moreover, in test [7], the concentration for half-maximal inhibition (IC50) is > 10 µM.

`CO[C@]12CC=CC(=O)[C@]1(C)[C@H]1CC[C@]3(C)C([C@H](C)[C@H]4CC(C)=C(C)C(=O)O4)=C[C@H](OC(C)=O)[C@]3(O)[C@@H]1C[C@H]2O`: the concentration for half-maximal inhibition (IC50) is > 10 µM in test [1]; > 10 µM in test [2]; > 10 µM in test [3]; 44.6 µM in test [4]; > 10 µM in test [5]; > 10 µM in test [6]. Also, the IC50 in test [7] is > 10 µM.

As for `CC(=O)O[C@H]1C[C@H]([C@H](C)[C@H]2CC(C)=C(C)C(=O)O2)[C@@]2(C)CC[C@H]3[C@@H](C[C@H]4O[C@]45CC=CC(=O)[C@]35C)[C@@]12O`, the 50% inhibitory concentration (IC50) in test [1] worked out at 0.71 µM; in test [2], 0.39 µM; in test [3], 0.49 µM; in test [4] it was 1.36 µM; in test [5] it was 0.9 µM; in test [6], 7.43 µM. The half-maximal inhibitory concentration (IC50) in test [7] came out at 0.73 µM.

As to `CC(=O)O[C@H]1C[C@H]([C@H](C)[C@H]2CC(C)=C(C)C(=O)O2)[C@@]2(C)CC[C@H]3[C@@H](C[C@@H](O)[C@@]4(O)CC=CC(=O)[C@]34C)[C@@]12O`, the half-maximal inhibitory concentration (IC50) in test [1] is > 10 µM; in test [2] it was > 10 µM; in test [3], > 10 µM; in test [4], 43.8 µM; in test [5] it was > 10 µM; in test [6] it was > 10 µM. Moreover, the half-inhibitory concentration (IC50) in test [7] is > 10 µM.

Take `CO[C@@H]1C=C([C@H](C)[C@H]2CC(C)=C(C)C(=O)O2)[C@@]2(C)CC[C@H]3[C@@H](C[C@@H](O)[C@@]4(O)CC=CC(=O)[C@]34C)[C@@]12O`: the half-inhibitory concentration (IC50) in test [1] is > 10 µM; in test [2] it was > 10 µM; in test [3] it was > 10 µM; in test [4], 18.7 µM; in test [5], > 10 µM; in test [6], > 10 µM. The IC50 in test [7] is > 10 µM.

On to `CC(=O)O[C@H]1C=C([C@H](C)[C@H]2CC(C)=C(C)C(=O)O2)[C@@]2(C)CC[C@H]3[C@@H](C[C@H](O)[C@]4(O)CC=CC(=O)[C@]34C)[C@@]12O`, for which the concentration for half-maximal inhibition (IC50) in test [1] was > 10 µM; in test [2] it was > 10 µM; in test [3], > 10 µM; in test [4] it was 11.6 µM; in test [5] it was > 10 µM; in test [6], > 10 µM. In addition, the IC50 in test [7] is > 10 µM.

With `CC1=C(C)C(=O)O[C@@H]([C@](C)(O)[C@H]2C[C@H](O)[C@H]3[C@@H]4C[C@@H](O)[C@@]5(O)CC=CC(=O)[C@]5(C)[C@H]4CC[C@@]32C)C1`, the IC50 is > 10 µM in test [1]; > 10 µM in test [2]; > 10 µM in test [3]; 71.7 µM in test [4]; > 10 µM in test [5]; > 10 µM in test [6]. The 50% inhibitory concentration (IC50) in test [7] is > 10 µM.

With `CC(=O)O[C@H]1C[C@H]([C@H](C)[C@H]2CC(C)=C(C)C(=O)O2)[C@@]2(C)CC[C@H]3[C@@H](C[C@@H](O)[C@@]4(O)CC=CC(=O)[C@]34C)[C@H]12`, the IC50 in test [1] was > 10 µM; in test [2] it was > 10 µM; in test [3], > 10 µM; in test [4], 17.6 µM; in test [5], 11.6 µM; in test [6], > 10 µM. Moreover, the IC50 in test [7] is > 10 µM.

With `CC1=C(C)C(=O)O[C@@H]([C@@H](C)C2=C[C@@H](O)[C@]3(O)[C@@H]4C[C@@H](O)[C@@]5(O)CC=CC(=O)[C@]5(C)[C@H]4CC[C@]23C)C1`, the IC50 was > 10 µM in test [1]; > 10 µM in test [2]; > 10 µM in test [3]; 38.2 µM in test [4]; > 10 µM in test [5]; > 10 µM in test [6]. In test [7], the IC50 is > 10 µM.

`CC1=C(C)C(=O)O[C@@H]([C@@H](C)[C@]23O[C@H]2[C@H](O)[C@]2(O)[C@@H]4C[C@@H](O)[C@@]5(O)CC=CC(=O)[C@]5(C)[C@H]4CC[C@@]23C)C1`: the IC50 in test [1] is > 10 µM; in test [2] it was > 10 µM; in test [3] it was > 10 µM; in test [4], > 100 µM; in test [5] it was > 10 µM; in test [6] it was > 10 µM. The IC50 in test [7] is > 10 µM.

As for `CO[C@]12CC=CC(=O)[C@]1(C)[C@H]1CC[C@@]3(C)[C@@](O)([C@@H]1C[C@H]2O)[C@@H](OC(C)=O)[C@@H]1O[C@@]13[C@H](C)[C@H]1CC(C)=C(C)C(=O)O1`, the IC50 in test [1] is > 10 µM; in test [2], > 10 µM; in test [3], > 10 µM; in test [4], 6.36 µM; in test [5], > 10 µM; in test [6] it was > 10 µM. Moreover, the half-maximal inhibitory concentration (IC50) in test [7] was > 10 µM.

Consider `CC1=C(CO)C[C@H]([C@]2(C)OC(=O)[C@]34[C@H](O)C[C@H]5[C@@H](CC=C6CC=CC(=O)[C@@]65C)[C@]3(O)[C@H](O)C[C@H]24)OC1=O`, for which the IC50 in test [1] was > 10 µM; in test [2], > 10 µM; in test [3] it was > 10 µM; in test [4], 17.5 µM; in test [5], > 10 µM; in test [6] it was > 10 µM. Also, the IC50 in test [7] is > 10 µM.

In the case of `CC1=C(C)C(=O)O[C@@H]([C@]2(C)OC(=O)[C@]34CC[C@H]5[C@@H](CC=C6CC=CC(=O)[C@@]65C)[C@@](O)(O3)[C@@H](O)C[C@H]24)C1`, the 50% inhibitory concentration (IC50) in test [1] is > 10 µM; in test [2], > 10 µM; in test [3] it was > 10 µM; in test [4], 25.9 µM; in test [5] it was > 10 µM; in test [6] it was > 10 µM. Besides, the IC50 in test [7] was > 10 µM.

For the compound `CC(=O)O[C@H]1C=C([C@H](C)[C@H]2CC(C)=C(C)C(=O)O2)[C@@]2(C)CC[C@H]3[C@@H](C[C@@H](O)[C@@]4(O)C[C@@H](O)CC(=O)[C@]34C)[C@@]12O`, the half-inhibitory concentration (IC50) in test [1] is > 10 µM; in test [2], > 10 µM; in test [3] it was > 10 µM; in test [4], > 100 µM; in test [5] it was > 10 µM; in test [6], > 10 µM. For the same compound, the IC50 in test [7] was > 10 µM.

Turning to `CO[C@@H]1CC(=O)[C@]2(C)[C@H]3CC[C@@]4(C)[C@@](O)([C@@H]3C[C@H]3O[C@]32C1)[C@@H](OC(C)=O)[C@@H]1O[C@@]14[C@H](C)[C@H]1CC(C)=C(C)C(=O)O1`, the half-inhibitory concentration (IC50) in test [1] was > 10 µM; in test [2] it was 2.2 µM; in test [3], 2.12 µM; in test [4], 3.51 µM; in test [5], 1.17 µM; in test [6] it was > 10 µM. In addition, in test [7], the IC50 is > 10 µM.

As to `CO[C@]12CC=CC(=O)[C@]1(C)[C@H]1CC[C@@]3(C)[C@](O)([C@@H](OC(C)=O)C[C@@]3(O)[C@H](C)[C@H]3CC(C)=C(C)C(=O)O3)[C@@H]1C[C@H]2O`, the IC50 was > 10 µM in test [1]; > 10 µM in test [2]; > 10 µM in test [3]; 3.53 µM in test [4]; > 10 µM in test [5]; > 10 µM in test [6]. Also, in test [7], the IC50 is > 10 µM.

On to `CO[C@H]1C=C([C@H](C)[C@H]2CC(C)=C(C)C(=O)O2)[C@@]2(C)CC[C@H]3[C@@H](C[C@@H](O)[C@@]4(O)CC=CC(=O)[C@]34C)[C@@]12O`, for which the IC50 was > 10 µM in test [1]; > 10 µM in test [2]; > 10 µM in test [3]; 11.4 µM in test [4]; > 10 µM in test [5]; > 10 µM in test [6]. In test [7], the IC50 was > 10 µM.

As for `CC1=C(C)C(=O)O[C@@H]([C@@H](C)C2=C[C@@H]3O[C@@H](C)O[C@@]34[C@@H]3C[C@@H](O)[C@@]5(O)CC=CC(=O)[C@]5(C)[C@H]3CC[C@]24C)C1`, the IC50 in test [1] was > 10 µM; in test [2], > 10 µM; in test [3], > 10 µM; in test [4] it was 11.2 µM; in test [5], > 10 µM; in test [6] it was > 10 µM. Besides, the IC50 in test [7] was > 10 µM.

On to `O=c1[nH]cc(F)c(=O)[nH]1` [FLUOROURACIL], for which the IC50 was 8.83 µM in test [1]; > 10 µM in test [2]; 5.64 µM in test [3]; 3.83 µM in test [5]; 1.91 µM in test [6]; 2.73 µM in test [7].
